# Experimental data pooled from the literature.
# Each line is one published result; the experiments were not run side by side.
# Cell line: Vero
# Observed: cell growth or viability
Compound,test,conditions,CC50
Clc1ccc(NCc2ccc(Oc3ccccn3)cc2)cc1,MTT,72 h,> 300 µM
CC(C(=O)O)N1c2nc(-c3ccc(Cl)cc3)c(C#N)c(=O)n2NC1(C)c1ccccc1O (stereo not drawn),MTT,72 h,250 µg/mL
C[C@@H]1[C@H](O)[C@@H](C)/C=C/C=C/C=C/C=C/C=C/C=C/C=C/[C@H](O[C@@H]2O[C@H](C)[C@@H](O)[C@H](N)[C@@H]2O)C[C@@H]2O[C@](O)(C[C@@H](O)C[C@@H](O)[C@H](O)CC[C@@H](O)C[C@@H](O)CC(=O)O[C@H]1C)C[C@H](O)[C@H]2C(=O)O,,,7.7 µM
Brc1cccc(NCc2ccc(Oc3ccccn3)cc2)c1,MTT,72 h,> 300 µM
O=C(Nc1ccc(Br)c(C(F)(F)F)c1)c1cc(Cl)ccc1O,MTT,72 h,5 µg/mL
CC(C(=O)O)N1c2nc(-c3ccc(Cl)cc3)c(C#N)c(=O)n2NC1c1ccccc1O (stereo not drawn),MTT,72 h,500 µg/mL
COC(=O)N[C@H](C(=O)N1CCC[C@H]1c1nc(-c2ccc(-c3ccc(-c4c[nH]c([C@@H]5CCCN5C(=O)[C@@H](NC(=O)OC)C(C)C)n4)cc3)cc2)c[nH]1)C(C)C,,,26 µM
Clc1cccc(NCc2ccc(Oc3ccccn3)cc2)c1,MTT,72 h,> 300 µM
O=C(Nc1ccc(Br)c(C(F)(F)F)c1)c1ccccc1O,MTT,72 h,< 5 µg/mL
CN(C)N1C(=O)c2ccccc2C1CB1OC(C)(C)C(C)(C)O1 (stereo not drawn),,,204 µM
Clc1ccccc1NCc1ccc(Oc2ccccn2)cc1,MTT,72 h,> 300 µM
O=C(Nc1ccc([N+](=O)[O-])cc1F)c1cc(Cl)ccc1O,MTT,72 h,5 µg/mL
CC1(c2ccccc2O)Nn2c(nc(-c3ccc(Cl)cc3)c(C#N)c2=O)N1C(Cc1c[nH]c2ccccc12)C(=O)O (stereo not drawn),MTT,72 h,500 µg/mL
c1ccc(NCc2ccc(Oc3ccccn3)cc2)cc1,MTT,72 h,> 300 µM
C[C@H]1COc2c(N3CCN(C)CC3)c(F)cc3c(=O)c(C(=O)O)cn1c23,MTT,72 h,> 100 µg/mL
COc1cccc(NCc2ccc(Oc3ccccn3)cc2)c1,MTT,72 h,> 300 µM
O=C(Nc1ccc(Cl)c(C(F)(F)F)c1)c1cc(Cl)ccc1O,MTT,72 h,5 µg/mL
NC(=O)c1ncn([C@@H]2O[C@H](CO)[C@@H](O)[C@H]2O)n1,MTT,72 h,> 200 µM
CC(C)(CO)C(=O)SCCOP(=O)(NCc1ccccc1)OC[C@H]1O[C@@H](n2cnc3c(=O)[nH]c(N)nc32)[C@](C)(O)[C@@H]1O (mixture of isomers),,,> 100 µM
O=C(Nc1ccc(Cl)cc1)c1cc(Cl)ccc1O,MTT,72 h,20 µg/mL
COC(=O)N[C@H](C(=O)N1C[C@@H](N=[N+]=[N-])C[C@H]1c1nc(Br)c(-c2ccc(-c3ccc(-c4[nH]c([C@@H]5C[C@H](N=[N+]=[N-])CN5C(=O)[C@@H](NC(=O)OC)C(C)C)nc4Br)cc3)cc2)[nH]1)C(C)C,,,> 100 µM
